Measurements: ChEMBL document CHEMBL3632498, “Identification of small molecule inhibitors of the STAT3 signaling pathway: Insights into their structural features and mode of action” (Bioorg Med Chem Lett, 2015)
Each block holds one compound with its values, some of them ahead of it. Active and inactive are the calls of the source. The rule behind the calls is not given here.

Experiments:
[1] = biological target: Signal transducer and activator of transcription 3 (Homo sapiens) (UniProt P40763); assay: Inhibition of STAT3 transcriptional activity in human oncostatin M-stimulated HeLa cells at 10 uM after 24 hrs by luciferase reporter gene assay; format: cell-based
Sequence of Signal transducer and activator of transcription 3 (Homo sapiens) (P40763 whole entry): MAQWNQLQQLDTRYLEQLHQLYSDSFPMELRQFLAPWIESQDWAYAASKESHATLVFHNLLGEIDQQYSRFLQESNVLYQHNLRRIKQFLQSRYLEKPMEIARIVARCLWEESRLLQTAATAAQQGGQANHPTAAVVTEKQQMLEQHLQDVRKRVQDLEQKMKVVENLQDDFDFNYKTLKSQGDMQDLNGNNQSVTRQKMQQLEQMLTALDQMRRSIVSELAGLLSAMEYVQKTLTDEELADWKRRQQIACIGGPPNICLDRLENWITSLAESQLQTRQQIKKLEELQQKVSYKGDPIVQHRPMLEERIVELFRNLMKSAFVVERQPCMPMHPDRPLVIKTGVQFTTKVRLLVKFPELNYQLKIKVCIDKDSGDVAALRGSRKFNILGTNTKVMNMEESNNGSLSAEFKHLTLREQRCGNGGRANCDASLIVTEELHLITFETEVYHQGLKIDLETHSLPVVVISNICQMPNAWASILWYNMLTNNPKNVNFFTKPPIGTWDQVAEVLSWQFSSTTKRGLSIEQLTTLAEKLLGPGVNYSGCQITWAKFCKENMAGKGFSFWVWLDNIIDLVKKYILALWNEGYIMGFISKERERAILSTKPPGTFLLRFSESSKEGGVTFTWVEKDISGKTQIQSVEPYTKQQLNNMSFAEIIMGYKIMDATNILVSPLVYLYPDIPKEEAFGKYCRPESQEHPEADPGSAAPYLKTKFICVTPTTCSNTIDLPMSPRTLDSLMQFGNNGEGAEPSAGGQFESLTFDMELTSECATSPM
How it was run: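 HeLa cells carrying a STAT3-luciferase reporter pretreated with DMSO or compound (10 µM) for 24 h, stimulated with oncostatin M 10 ng/mL for 5 h, then luciferase reporter activity measured.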

[2] = biological target: Signal transducer and activator of transcription 3 (Homo sapiens) (UniProt P40763); assay: Inhibition of STAT3 phosphorylation in human MCF10A cells transformed with H-ras at 10 uM after 24 hrs by Western blot analysis; format: cell-based; conditions: MCF-10A
How it was run: (§1)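 Immunoblot of STAT3 phosphorylation in MCF10A-ras cells after 24 h treatment at 5 and 10 µM (analogs at 10 µM). In a thiol-reducing arm, cells got 0.5 mM DTT for 1 h before 10 µM compound for 24 h.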

[3] = biological target: Signal transducer and activator of transcription 3 (Homo sapiens) (UniProt P40763); assay: Inhibition of STAT3 phosphorylation in human MCF10A cells transformed with H-ras at 5 to 10 uM after 24 hrs by Western blot analysis; format: cell-based; conditions: MCF-10A; how it was run: as §1
[4] = biological target: Signal transducer and activator of transcription 3 (Homo sapiens) (UniProt P40763); assay: Inhibition of STAT3 phosphorylation in human MCF10A cells transformed with H-ras at 1 to 10 uM after 24 hrs by Western blot analysis; format: cell-based; conditions: MCF-10A
How it was run: (§2)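 MCF10A-ras cells treated at the indicated concentrations for 24 h; lysates immunoblotted for p-STAT3, total STAT3 and p-STAT1.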

[5] = biological target: T1, Signal transducer and activator of transcription 1-alpha/beta (Homo sapiens) (UniProt P42224); assay: Inhibition of STAT1 phosphorylation in human MCF10A cells transformed with H-ras at 1 to 10 uM after 24 hrs by Western blot analysis; format: cell-based; conditions: MCF-10A; how it was run: as §2
T1 sequence (whole entry): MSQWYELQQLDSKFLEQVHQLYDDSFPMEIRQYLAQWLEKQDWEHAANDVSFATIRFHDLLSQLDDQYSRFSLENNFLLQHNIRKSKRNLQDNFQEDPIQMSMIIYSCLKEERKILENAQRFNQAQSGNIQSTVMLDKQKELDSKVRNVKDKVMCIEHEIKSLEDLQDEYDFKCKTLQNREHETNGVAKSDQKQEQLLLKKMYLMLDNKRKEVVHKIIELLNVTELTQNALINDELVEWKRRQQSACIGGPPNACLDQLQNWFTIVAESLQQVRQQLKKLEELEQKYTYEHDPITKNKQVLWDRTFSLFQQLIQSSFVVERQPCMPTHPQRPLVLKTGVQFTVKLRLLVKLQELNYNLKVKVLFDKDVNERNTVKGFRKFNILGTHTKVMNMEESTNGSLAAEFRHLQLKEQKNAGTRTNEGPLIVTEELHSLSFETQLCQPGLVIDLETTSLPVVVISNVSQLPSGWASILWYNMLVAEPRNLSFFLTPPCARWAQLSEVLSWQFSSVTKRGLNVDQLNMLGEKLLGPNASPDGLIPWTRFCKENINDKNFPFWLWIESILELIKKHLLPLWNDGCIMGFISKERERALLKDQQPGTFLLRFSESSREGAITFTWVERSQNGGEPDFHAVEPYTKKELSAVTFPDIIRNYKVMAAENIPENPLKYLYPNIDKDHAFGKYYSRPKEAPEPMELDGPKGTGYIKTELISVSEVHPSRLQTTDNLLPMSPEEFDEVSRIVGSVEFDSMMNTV

[6] = Cytotoxicity against wild type human MCF10A cells at 2 uM after 24 hrs; format: cell-based; conditions: mcf-10a
How it was run: (§3)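 MCF10A and MCF10A-ras cells exposed to each inhibitor for 24 h, then cytotoxicity measured.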

MCF-10A = assay: Cytotoxicity against human MCF10A cells transformed with H-ras at 2 uM after 24 hrs; format: functional, cell-based; how it was run: as §3
MCF7 = assay: Cytotoxicity against human MCF7 cells at 1 to 5 uM after 24 hrs; format: functional, cell-based
How it was run: (§4)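 MCF7 and MDA-MB-231 breast cancer cells treated at the indicated concentrations for 24 h; viability then assessed.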

MDA-MB-231 = assay: Cytotoxicity against human MDA-MB-231 cells at 1 to 5 uM after 24 hrs; format: functional, cell-based; how it was run: as §4
[7] = biological target: Signal transducer and activator of transcription 3 (Homo sapiens) (UniProt P40763); assay: Binding to STAT3 in human MCF10A cells transformed with H-ras at 5 to 30 uM after 24 hrs using HRP-streptavidin by Western blot analysis; conditions: MCF-10A

SMILES: COc1ccc(C(C)C(=O)c2ccc3c(c2OC)C=CC(C)(C)O3)cc1OC (centres undefined)
inhibition [1]: inactive | inhibition [2]: inactive

SMILES: C=C(C(=O)c1ccc2c(c1OC)C=CC(C)(C)O2)c1ccc(OC)c(OC)c1
inhibition [1]: Active | inhibition [3]: Active | inhibition [4]: Active | inhibition [5]: inactive | Activity [6]: Non-toxic | Activity (MCF-10A): Active | Activity (MCF7): Active | Activity (MDA-MB-231): Active

SMILES: C=C(c1ccc(OC)c(OC)c1)C(O)c1ccc2c(c1OC)C=CC(C)(C)O2 (centres undefined)
inhibition [1]: inactive

Other lines, results leading:

inhibition [1]: inactive | inhibition [2]: inactive
SMILES: COc1ccc(CC(=O)c2ccc3c(c2OC)C=CC(C)(C)O3)cc1OC

binding [7]: Active
SMILES: C=C(C(=O)c1ccc2c(c1OC)C=CC(C)(C)O2)c1ccc(OC/C=C/CNC(=O)CCCC[C@@H]2SC[C@@H]3NC(=O)N[C@@H]32)c(OC)c1
